Bioassay records as filed in PubChem.
NPY1 pot ag: NPY-Y1 receptor potentiators or agonists, primary screen, cell-based; hit rate 0.37% among 220,000; activation, % at 3.6 µM; NPY-Y1 expressing cells, potentiator/agonist activation; Neuropeptide Y receptor type 1 (Homo sapiens), P25929; in the data active = activation above about 33%, passing the limit was not always enough;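 note: cells stimulated with NPY at EC10 then isoproterenol at EC100; 0% = low agonist plus stimulus and 100% = saturating agonist plus stimulus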
Target sequence (P25929 whole entry, looked up): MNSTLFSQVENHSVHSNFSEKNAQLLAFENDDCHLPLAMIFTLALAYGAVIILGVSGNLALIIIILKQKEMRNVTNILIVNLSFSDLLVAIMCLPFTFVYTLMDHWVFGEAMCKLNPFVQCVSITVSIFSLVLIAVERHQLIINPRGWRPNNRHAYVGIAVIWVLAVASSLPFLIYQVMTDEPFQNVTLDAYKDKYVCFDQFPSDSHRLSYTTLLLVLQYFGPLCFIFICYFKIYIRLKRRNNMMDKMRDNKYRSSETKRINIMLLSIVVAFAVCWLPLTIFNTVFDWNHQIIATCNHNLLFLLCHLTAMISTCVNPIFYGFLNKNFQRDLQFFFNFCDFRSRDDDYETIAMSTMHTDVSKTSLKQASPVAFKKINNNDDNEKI
NPY-Y2 antag: NPY-Y2 receptor antagonists, primary screen, cell-based; hit rate 0.99% among 140,000; inhibition, % at 2.7 µM; NPY-Y2 expressing cells, antagonist mode; Neuropeptide Y receptor type 2 (Homo sapiens), P49146; in the data active = inhibition above about 17%;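 note: 0% = vehicle with agonist challenge and 100% = reference antagonist with challenge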
NPY-Y1 antag: NPY-Y1 receptor antagonists, primary screen, cell-based; HEK293-CNG Y1 cells, membrane potential fluorescence; NPY at EC95, then isoproterenol; inhibition, % at 3.6 µM; hit rate 1% among 200,000;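 active = inhibition above the campaign mean inhibition of all tested compounds plus 3 SD, cut at about 20% in these data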;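 note: 0% = DMSO wells given NPY plus isoproterenol and 100% = isoproterenol alone without NPY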
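material = HEK293 cells with Y1 receptor plus CNG channel | also added = NPY 25 nM then isoproterenol 1 µM plus Ro 20-1724 25 µM | schedule = dye 3 h, compound 60 min room temperature, stimulation 45 min | measured by = membrane potential fluorescence | benchmarks = high control isoproterenol alone, low control NPY with isoproterenol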
S1P4 ag: S1P4 receptor agonists, primary screen, cell-based. activation, % at 4.98 µM. Sphingosine 1-phosphate receptor 4 (Homo sapiens), O95977. AID 1509, 2009. hit rate 0.35% among 220,000. S1P4-expressing cell line, agonist reporter assay; in the data active = activation above about 11%;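 note: 0% = DMSO vehicle and 100% = reference agonist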
NPY-Y2 PAM-ag: NPY-Y2 potentiators or agonists, primary screen, cell-based. cells expressing NPY-Y2, potentiator/agonist read-out. activation, % at 3.6 µM. hit rate 0.45% among 220,000. AID 1359, 2008; in the data active = activation above about 27%;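 note: cells stimulated with NPY near EC25 plus isoproterenol at EC100; 0% = vehicle plus submaximal agonist and 100% = vehicle plus saturating agonist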
S1P4 antag: S1P4 receptor antagonists, primary screen, cell-based | Sphingosine 1-phosphate receptor 4 (Homo sapiens), O95977 | S1P4-expressing cells, antagonist mode, reporter read-out | inhibition, % at 4.98 µM | hit rate 0.26% among 220,000 | AID 1510, 2009; in the data active = inhibition above about 29%;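 note: 0% = wells stimulated with agonist and 100% = vehicle wells without agonist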
NPY-Y1 antag ct: NPY-Y1 receptor antagonists, selectivity check, counter-screen for NPY-Y2 antagonist project, cell-based; shares compounds with NPY-Y2 antag; cell-based NPY-Y1 antagonism counterscreen; inhibition, % at 3.6 µM; hit rate 19% among 710; in the data active = inhibition above about 20%;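 note: cells challenged with NPY then isoproterenol with cAMP sensed through a CNG channel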
NPY2 antag conf: NPY-Y2 receptor antagonists, retest of hits, confirmation, HEK293-CNG cells, membrane potential fluorescence, triplicate. shares compounds with NPY-Y2 antag. HEK293 NPY-Y2 CNG channel. inhibition, % at 2.8 µM. hit rate 32% among 710;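 active = mean inhibition of triplicate wells above the hit cutoff set in the primary screen, cut at about 17% in these data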;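 note: 0% = DMSO with NPY challenge and 100% = BIIE0246 high control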
An asterisk follows results filed as active; x = no result shown. This is a sample that favours compounds with a hit; in the whole collection about 2.4% have one here.

SMILES	NPY1 pot ag	NPY-Y2 antag	NPY-Y1 antag	S1P4 ag	NPY-Y2 PAM-ag	S1P4 antag	NPY-Y1 antag ct	NPY2 antag conf
Cc1cc(C(=O)NNc2ccc(Cl)cc2)no1	4	x	x	-1	13	3	x	x
CN(C)CCn1c(C(=O)Nc2ccccc2)cc2ccccc21	-67	20*	38*	1	-36	2	x	x
C/C(=N/NC(=O)CNC(=O)c1cccs1)c1ccco1	23	x	x	3	0	-5	x	x
CCOC(=O)CSc1nc(NCc2ccco2)c2ccccc2n1	-5	3	7	0	-12	-18	x	x
c1ccc(Cc2nnc(-c3ccccc3)o2)cc1	-32	135*	10	5	-12	-11	9	19*
N#Cc1c(NC(=O)CSc2ccccn2)oc(-c2ccccc2)c1-c1ccccc1	-36	21*	38*	-1	-12	-6	x	x
CCS(=O)(=O)N1N=C(c2cccc(NS(C)(=O)=O)c2)CC1c1ccc(C)cc1 (configuration not stated)	-17	x	-7	0	-4	-6	x	x
COC(=O)c1sccc1NC(=S)N1CCN(c2ccccc2F)CC1	-7	18*	5	0	-16	-10	13	11
O=C(Nc1ccccc1Cl)C1C2CCC3C(CCC21)C3(Cl)Cl (configuration not stated)	-33	18*	20	0	2	2	12	10
Cc1ccc(-c2nn3c(C)nnc3s2)cc1NC(=O)c1ccc(-c2ccc(Cl)cc2Cl)o1	-14	19*	4	1	-10	-13	22*	24*
CCN(CC)c1ccc2c(c1)oc(=O)c1c(Cl)cc(=O)oc12	11	1	-5	2	14	-2	x	x
CCCC(O)(CCC)C(=O)NN(C(=O)OC)c1ccccc1	-14	20*	15	1	-19	5	8	11
Cc1nn(-c2cc(N3CCCCC3)ccc2N)c(=O)c2ccccc12	-7	0	-1	1	11	-8	x	x
COc1cccc(NCc2cc3c(C(C)(C)C)nn(-c4ccccc4)c3[nH]c2=O)c1	4	-1	-5	1	11	-9	x	x
c1coc(Cn2nnnc2CN2CCN(C3CCCC3)CC2)c1	-19	0	8	0	-4	3	x	x
Cc1ccn2c(CN(C)CCn3nc(C)cc3C)c(C(=O)N3CCCCCC3)nc2c1	7	x	-1	0	-5	-11	x	x
OC(COc1ccc2ccccc2c1)CN1CCN(c2ccc(F)cc2)CC1 (configuration not stated)	-12	8	8	2	-7	2	x	x
COc1ccccc1NC(=O)Nc1nc(C(C)(C)C)cs1	-19	x	-1	1	-14	-5	x	x
Cc1ccc(C)c(NS(=O)(=O)c2cc(C(=O)Nc3ccccc3-c3ccccc3)ccc2C)c1	18	22*	5	3	-41	-7	0	117*
CCOc1cccc(Nc2cc3n(c(=O)n2)CCc2cc(OC)c(OC)cc2-3)c1	-37	18*	14	1	-23	-13	38*	65*
CC1CCCN(C(=O)Cc2cn(Cc3cccc(Cl)c3)c3ccccc23)C1 (configuration not stated)	-5	17*	10	1	-22	-8	5	5
C/C(N)=C(/C#N)C(=O)COC(=O)c1cc(-c2ccc(Br)cc2)nc2ccccc12	-12	-1	3	6	5	-16	x	x
C=CCNc1nc(N2CCCC2)nc2ccccc12	-33	20*	11	-2	4	-1	19	19*
COCCNS(=O)(=O)c1ccc(OCC(=O)OC)c(Cl)c1	-6	2	2	0	1	-26	x	x
